# From PubChem BioAssay
# Compounds with a hit are over-represented: about 3% of the library has one in this group of screens.
# PGC1a acetyl inh: modulators of PGC1a acetylation; U2OS PGC1a acetylation, AlphaScreen anti-acetyl-lysine; with virally co-expressed GCN5 acetyltransferase; inhibition, % at 15.6 µM; 0.17% of 350,000 active; AID 651687;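 active = every replicate shows inhibition of at least 40%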;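 also: 0% = neutral control wells and 100% = positive control wells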
# SIRT5 inh: sirtuin-5 (human) deacylase inhibition; 1.1% of 330,000 active; Purified SirT5, succinyl-peptide AMC, trypsin-coupled fluorescence; inhibition, % at 15 µM; Q9NXA8; AID 652115; in the data active = inhibition above about 15%
# Target sequence (Q9NXA8 whole entry, looked up): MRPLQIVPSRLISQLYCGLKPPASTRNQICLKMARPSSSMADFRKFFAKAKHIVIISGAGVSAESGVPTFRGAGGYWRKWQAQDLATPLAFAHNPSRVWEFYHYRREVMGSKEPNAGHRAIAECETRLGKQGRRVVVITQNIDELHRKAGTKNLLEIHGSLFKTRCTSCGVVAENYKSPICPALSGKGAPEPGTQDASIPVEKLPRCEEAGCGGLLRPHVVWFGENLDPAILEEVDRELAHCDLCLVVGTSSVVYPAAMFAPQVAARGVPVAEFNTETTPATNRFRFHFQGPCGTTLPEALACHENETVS
# Cneo AK release: causes C. neoformans cell lysis; lysis activity, % at 15 µM; 0.2% of 360,000 active; AID 651654; adenylate kinase release luminescence, 4 h; normalised: neutral wells 0, clomiphene wells 100;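 active = mean lysis activity across replicates of at least 80%, whatever share of replicates individually reach that level; inactive = mean lysis activity below 80%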
#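 Test system: log-phase Cryptococcus neoformans yeast cells; Quantity: yeast cell density of 5 × 10^6 cells/mL; Buffer or medium: YPD; Doses: single compound concentration per well; Timing: 4 h at 37 °C static, read 1 h later; Measured by: AK luminescence; Read-out basis: lysis from increased AK signal; Control set: Clomiphene as positive control.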
# S100A4 MyoIIA: inhibitors of human S100A4 binding to myosin IIA peptide; P26447; S100A4/TAMRA-MyoIIA peptide fluorescence polarization; inhibition, % at 10.7 µM; 0.14% of 360,000 active;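 active = mean inhibition of at least 70% across replicates, with every replicate also reaching that level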
# Target sequence (P26447 whole entry, looked up): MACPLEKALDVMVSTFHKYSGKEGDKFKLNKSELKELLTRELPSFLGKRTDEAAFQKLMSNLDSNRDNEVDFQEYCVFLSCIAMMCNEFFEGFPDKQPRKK
#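 Material: S100A4 monomer protein / Buffer or medium: 50 mM HEPES pH 7.2, 10 mM CaCl2, 100 mM KCl / Times: 5 min incubation before reading / Benchmarks: neutral control DMSO, positive control TFP / Reagent: labelled myosin peptide probe, 5 nM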
# C2C12 statin: suppressors of simvastatin-induced myotoxicity in C2C12 myotubes; ATP luminescence, 48 h; scaled: DMSO 0, geranylgeraniol control 100; rescue of ATP level, % at 7.49 µM; 0.78% of 330,000 active; AID 602340;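 active = mean ATP rescue above about 67%, or every replicate alone reaching that limit, limit read from the data, passing the limit was not always enough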;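 also: myotubes were challenged with 10 µM simvastatin during compound exposure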
# rRNA inh HTS: selective bacterial rRNA inhibition in E. coli; E. coli WT GFP vs humanized-ribosome RFP mutants, fluorescence, 24 h; stronger effect = lower value; DMSO median 0, no signal -100; AID 720706; 1.6% of 350,000 active; GFP signal change (wild-type ribosome), % (no concentration beside the values);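 active = significant combined selectivity score with lowered wild-type GFP, culture density cut under 30%, mutant RFP and density less affected; inactive = any of these conditions unmet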
# * = called active by the depositor; x = not tested or not shown; ! = not active in a repeat.
SMILES,PGC1a acetyl inh,SIRT5 inh,Cneo AK release,S100A4 MyoIIA,C2C12 statin,rRNA inh HTS
O=c1c(O)cccc2cc(O)c(O)c(O)c12,11,33*,-2,-4,-1,-6
O=C(Cc1ccccn1)N1CC(=O)N2[C@@H](CO)[C@@H](c3ccc(-c4ccc(F)cc4)cc3)[C@@H]2C1,-4,8,x,4,x,1
O=C(O)c1ccc(COc2ccc([N+](=O)[O-])cc2)o1,x,19*,x,-3,18,4
C[C@@H]1CCCCO[C@@H](CN(C)S(=O)(=O)c2cn(C)cn2)[C@H](C)CN([C@@H](C)CO)C(=O)c2cc(NC(=O)C3CCCCC3)ccc2O1,x,5,-5,116*,12,0
CCCC/C(O)=C1\C(=O)CCCC1=NCCc1c(C)[nH]c2ccccc12,-9,-1,x,4,x,-23*
Nc1nc2c(s1)CCCCCCCCCC2,-6,-1,3,5,x,-50*
Cc1ccc(S(=O)(=O)N[C@@H]2CC[C@@H](CC(=O)N3CCN(c4ccccc4)CC3)O[C@@H]2CO)cc1,-2,24*,4,6,-1,-2
COc1ccc(S(=O)(=O)Nc2ccc3c(c2)C(=O)N([C@H](C)CO)C[C@@H](C)[C@H](CN(C)S(=O)(=O)c2ccc(C)cc2)OCCCC[C@H](C)O3)cc1,-3,11,-1,-1,x,-3
Cc1ccc(S(=O)(=O)N(C)C[C@H]2OCCCC[C@@H](C)Oc3ccc(NC(=O)CCCN(C)C)cc3C(=O)N([C@@H](C)CO)C[C@@H]2C)cc1,9,-4,-2,3,x,1
CNC[C@H]1OCCCC[C@H](C)Oc2ccc(NC(=O)Cc3ccccc3)cc2C(=O)N([C@H](C)CO)C[C@@H]1C,11,9,108*,7,-17,3
Cc1ccc(S(=O)(=O)Nc2ccc3c(c2)CC(=O)N([C@@H](C)CO)C[C@@H](C)[C@H](CN(C)Cc2ccc(Oc4ccccc4)cc2)O3)cc1,-10,22*,-3,-11,83*,3
CCOC(=O)N1CCN(C(=O)CNC(=O)C23CC4CC(CC(C4)C2)C3)CC1,-9,2,-8,-4,6,-1
CN(C)c1ccc(C2C=C(c3ccc(Cl)cc3OC(F)F)Nc3ncnn32)cc1 (stereo not drawn),x,x,4,x,-117,x
C[C@@H]1CN([C@@H](C)CO)C(=O)c2cc(NS(=O)(=O)c3ccc(Cl)cc3)ccc2O[C@@H](C)CCCCO[C@H]1CN(C)Cc1ccc2c(c1)OCO2,-3,5,-14,7,x,-15
COc1cc2[nH]c3c(N4CCN(c5ccc(Cl)cc5)CC4)ncnc3c2cc1OC,-4,x,-3,x,24,x
O=C(NC(=S)Nc1ccc(S(=O)(=O)Nc2nccs2)cc1)c1ccccc1F,11,-4,x,-6,12,-22*
O=C(Cc1c(Cl)cccc1Cl)Nc1cccc(S(=O)(=O)N2CCOCC2)c1,x,4,x,-5,x,-23*
COc1ccc(S(=O)(=O)N2CCCCC2)cc1C(C)C,-3,x,0,x,113*,x
C[C@H](CO)N1C[C@H](C)[C@@H](CN(C)C(=O)NC2CCCCC2)Oc2ccc(NS(=O)(=O)c3cccs3)cc2C1=O,0,16*!,-4,-1,-37,0
CC1=Nc2cc(C(=O)NCC3CCCO3)ccc2Sc2ccc(Br)cc21 (stereo not drawn),-2,-3,0,10,-40,-22*
O=C(C1CCCCC1)N1[C@@H](CO)[C@@H](c2ccccc2)C12CN(Cc1ccc(F)cc1)C2,-4,-8,x,x,x,-5
O=C(NNC(=O)c1cccs1)c1ccncc1,5,22*,x,3,x,10
Cc1nc([N+](=O)[O-])c(C(=O)OCc2ccccc2)n1C,1,0,3,-9,-2,3
COc1ccc(OC)c(C2Nc3ccccc3NC3=C2C(=O)CC(C)(C)C3)c1 (stereo not drawn),x,20*,-2,-6,27,24
COc1cccc(C#Cc2ccc([C@H]3[C@@H](CO)N4C(=O)CN(C(C)=O)C[C@H]34)cc2)c1,-11,-1,x,6,x,3
SMILES,PGC1a acetyl inh,SIRT5 inh,Cneo AK release,S100A4 MyoIIA,C2C12 statin,rRNA inh HTS
CCCC(=O)Nc1ccc2c(c1)C(=O)N(C)C[C@H](OC)[C@H](C)CN(Cc1ccccc1)[C@@H](C)CO2,-3,0,5,98*,5,-1
COc1cc(/C=N/NC(=O)CCC(=O)NC2CCCCC2)ccc1C,2,-6,x,-2,x,17
C[C@@H]1CN([C@H](C)CO)C(=O)c2cc(-c3ccc(F)cc3)cnc2O[C@H]1CN(C)Cc1cncnc1,x,3,-14,107*,1,-3
CC(=O)N1[C@H](CO)[C@H](c2ccc(C3=CCCC3)cc2)C12CN(C(=O)C1CC1)C2,0,-4,x,0,x,2
COc1ccc(C(=O)Nc2ccc3c(c2)OC[C@@H](C)N(C)C[C@H](C)[C@@H](OC)CN(C)C3=O)cc1,x,5,-5,3,4,-3
COC(=O)C1(C(=O)OC)NOC2C(=O)N(c3ccc(Cl)cc3Cl)C(=O)C21 (stereo not drawn),1,x,0,x,134*,x
Cc1ccc(S(=O)(=O)Nc2ccc3c(c2)CC(=O)N([C@H](C)CO)C[C@H](C)[C@@H](CN(C)Cc2ccc(C(F)(F)F)cc2)O3)cc1,-12,x,x,x,115*,0
CNC[C@H]1OCCCC[C@@H](C)Oc2ccc(N(C)C)cc2C(=O)N([C@H](C)CO)C[C@H]1C,5,15*,-5,1,-2,5
COc1ccc(NC(=O)CCc2nnc3ccc(N4CCC(C)CC4)nn23)cc1,-15,-1,-5,-7,-10,-3
COC(=O)N/N=C/c1cc(Cl)c(OCc2ccccc2F)c(OC)c1,14,-2,-1,-5,x,-16*
Cc1cc(N)c2cc(NC(=O)/C=C/c3ccccc3Cl)ccc2n1,80*,x,4,x,-97,x
COCC(=O)Nc1ccc2c(c1)C(=O)N(C)C[C@@H](OC)[C@H](C)CN(CCc1ccccc1)[C@H](C)CO2,4,1,2,-2,1,-2
COc1ccc(S(=O)(=O)N(C)C[C@H]2OCCCC[C@@H](C)Oc3ccc(NC(=O)CCCN(C)C)cc3C(=O)N([C@@H](C)CO)C[C@@H]2C)cc1,9,-5,0,4,x,5
C[C@H]1CCCCO[C@H](CN(C)Cc2ccccc2)[C@@H](C)CN([C@@H](C)CO)C(=O)c2cc(NS(=O)(=O)c3ccc(Cl)cc3)ccc2O1,-2,2,4,-3,x,-9
CC(=O)c1c(C)[nH]c(C(=O)N2CCN(c3ncccn3)CC2)c1C,x,16*,0,-1,6,-1
C[C@H](CO)N1C[C@H](C)[C@H](CN(C)S(=O)(=O)c2ccc(C(F)(F)F)cc2)OCc2ccccc2-c2c(n(C)c3ccccc23)C1=O,-2,3,x,-12,x,2
CNC[C@H]1OCCCC[C@@H](C)Oc2ccc(NC(=O)Cc3ccccc3)cc2C(=O)N([C@@H](C)CO)C[C@H]1C,13,3,14,8,13,8
COc1cccc(NC(=O)[C@@H]2CCCN2S(=O)(=O)c2cccc3cccnc23)c1,14,x,-2,2,18,-4
C/C=C/c1cnc2c(c1)C(=O)N([C@@H](C)CO)C[C@@H](C)[C@H](CN(C)Cc1ccc3c(c1)OCO3)O2,-8,-22,5,1,-2,3
